How the values were obtained:
FM3A = assay: Antiproliferative activity against mouse FM3A cells after 2 days; assay type: functional, cell-based; conditions: 48 h
L1210 = assay: Antiproliferative activity against mouse L1210 cells after 2 days; assay type: functional, cell-based; conditions: L1210, 48 h
In short: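 Cells were seeded at 300,000–500,000 cells/mL and mixed 1:1 with compound dilutions. They were incubated at 37 °C for two days and counted with a Coulter counter. IC50 is the concentration that inhibits proliferation by 50%, given as mean ± SE from dose–response curves of at least three independent experiments.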

[1] = Antiproliferative activity against human Molt4/C8 cells after 3 days; conditions: MOLT-4, 72 h
K562 [2] = assay: Cell cycle arrest in human K-562 cells assessed as accumulation at G0/G1 phase at 115 nM after 24 hrs by flow cytometry; assay type: functional
In short: (§1)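 K562 cells exposed 24 h to compound, then washed once in ice-cold PBS. Resuspended at 1 × 10⁶ per mL in hypotonic propidium iodide 50 μg/mL with 0.1% sodium citrate and 0.03% (v/v) nonidet P-40, 30 min. Fluorescence read by flow cytometry as a single-parameter histogram. Sub-G0-G1, G0-G1, S and G2-M fractions compared with untreated control.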

K562 [3] = assay: Cell cycle arrest in human K-562 cells assessed as accumulation at S phase at 115 nM after 24 hrs by flow cytometry; assay type: functional; in short: as §1
Bos taurus = species on record: Bos taurus; assay: Displacement of [3H]colchicine from bovine brain tubulin at 1 uM
In short: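 Purified bovine brain tubulin (1 μM) was incubated with 5 μM [3H]colchicine and 1 μM test compound. The read-out is percent inhibition of radiolabelled colchicine binding.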

K562 [4] = assay: Cell cycle arrest in human K-562 cells assessed as accumulation at sub G0/G1 phase at 115 nM after 24 hrs by flow cytometry; assay type: functional; in short: as §1
K562 [5] = assay: Cell cycle arrest in human K-562 cells assessed as accumulation at G2/M phase at 115 nM after 24 hrs by flow cytometry; assay type: functional; in short: as §1
[6] = Inhibition of bovine brain tubulin polymerization for 20 mins by turbidimetry; set-up: species or system Bos taurus
In short: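 Purified bovine brain tubulin (10 μM) preincubated with varying compound concentrations in glutamate buffer at 30 °C, cooled to 0 °C, GTP added, then warmed to 30 °C in a recording spectrophotometer.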

K562 [7] = assay: Cell cycle arrest in human K-562 cells assessed as accumulation at S phase at 85 nM after 24 hrs by flow cytometry; assay type: functional
K562 [8] = assay: Cytotoxicity against human K-562 after 24 hrs; assay type: functional, cell-based; conditions: K562, 24 h
K562 [9] = assay: Cell cycle arrest in human K-562 cells assessed as accumulation at sub G0/G1 phase at 85 nM after 24 hrs by flow cytometry; assay type: functional
K562 [10] = assay: Cell cycle arrest in human K-562 cells assessed as accumulation at G2/M phase at 85 nM after 24 hrs by flow cytometry; assay type: functional
K562 [11] = assay: Cell cycle arrest in human K-562 cells assessed as accumulation at G0/G1 phase at 85 nM after 24 hrs by flow cytometry; assay type: functional
K562 [12] = assay: Cell cycle arrest in human K-562 cells assessed as accumulation at sub G0/G1 phase at 120 nM after 24 hrs by flow cytometry; assay type: functional
K562 [13] = assay: Cell cycle arrest in human K-562 cells assessed as accumulation at S phase at 120 nM after 24 hrs by flow cytometry; assay type: functional
K562 [14] = assay: Cell cycle arrest in human K-562 cells assessed as accumulation at G0/G1 phase at 120 nM after 24 hrs by flow cytometry; assay type: functional
K562 [15] = assay: Cell cycle arrest in human K-562 cells assessed as accumulation at G2/M phase at 120 nM after 24 hrs by flow cytometry; assay type: functional
K562 [16] = assay: Cell cycle arrest in human K-562 cells assessed as accumulation at G2/M phase at 212 nM after 24 hrs by flow cytometry; assay type: functional; in short: as §1
K562 [17] = assay: Cell cycle arrest in human K-562 cells assessed as accumulation at sub G0/G1 phase at 212 nM after 24 hrs by flow cytometry; assay type: functional; in short: as §1
K562 [18] = assay: Cell cycle arrest in human K-562 cells assessed as accumulation at S phase at 212 nM after 24 hrs by flow cytometry; assay type: functional; in short: as §1
K562 [19] = assay: Cell cycle arrest in human K-562 cells assessed as accumulation at G0/G1 phase at 212 nM after 24 hrs by flow cytometry; assay type: functional; in short: as §1
K562 [20] = assay: Cell cycle arrest in human K-562 cells assessed as accumulation at sub G0/G1 phase at 68 nM after 24 hrs by flow cytometry; assay type: functional
K562 [21] = assay: Cell cycle arrest in human K-562 cells assessed as accumulation at S phase at 68 nM after 24 hrs by flow cytometry; assay type: functional
K562 [22] = assay: Cell cycle arrest in human K-562 cells assessed as accumulation at G0/G1 phase at 68 nM after 24 hrs by flow cytometry; assay type: functional
K562 [23] = assay: Cell cycle arrest in human K-562 cells assessed as accumulation at G2/M phase at 68 nM after 24 hrs by flow cytometry; assay type: functional
K562 [24] = assay: Cell cycle arrest in human K-562 cells assessed as accumulation at G2/M phase at 400 nM after 24 hrs by flow cytometry; assay type: functional
K562 [25] = assay: Cell cycle arrest in human K-562 cells assessed as accumulation at G0/G1 phase at 400 nM after 24 hrs by flow cytometry; assay type: functional
K562 [26] = assay: Cell cycle arrest in human K-562 cells assessed as accumulation at sub G0/G1 phase at 400 nM after 24 hrs by flow cytometry; assay type: functional
K562 [27] = assay: Cell cycle arrest in human K-562 cells assessed as accumulation at S phase at 400 nM after 24 hrs by flow cytometry; assay type: functional

COc1cc(C(=O)c2oc3cccc(OC)c3c2N(C)C)cc(OC)c1OC
IC50 (FM3A): > 10000 nM
IC50 (L1210): > 10000 nM
IC50 [1]: > 10000 nM

COc1cc(C(=O)c2oc3c(OC)cccc3c2N)cc(OC)c1OC
IC50 (FM3A): > 10000 nM
IC50 (L1210): > 10000 nM

COc1cc(C(=O)c2oc3ccccc3c2N(C)C)cc(OC)c1OC
IC50 (FM3A): 8800 nM
IC50 (L1210): > 10000 nM

COc1cc(C(=O)c2oc3c(OC)cccc3c2N(C)C)cc(OC)c1OC
IC50 (FM3A): 1200 nM
IC50 (L1210): 1100 nM

COc1ccc2c(NC(=O)CI)c(C(=O)c3cc(OC)c(OC)c(OC)c3)oc2c1
Activity (K562 [2]): 23%
Activity (K562 [3]): 56%
Activity (Bos taurus): 54%
IC50 (FM3A): 260 nM
IC50 (L1210): 170 nM
Activity (K562 [4]): 33%
Activity (K562 [5]): 21%
IC50 [6]: 1800 nM

COc1ccc2c(NC(C)=O)c(C(=O)c3cc(OC)c(OC)c(OC)c3)oc2c1
Activity (K562 [7]): 36%
IC50 (K562 [8]): 85 nM
Activity (Bos taurus): 51%
IC50 (FM3A): 100 nM
IC50 (L1210): 94 nM
Activity (K562 [9]): 12%
Activity (K562 [10]): 37%
IC50 [6]: 1600 nM
Activity (K562 [11]): 27%

COc1ccc2c(N)c(C(=O)c3cc(OC)c(OC)c(OC)c3)oc2c1
IC50 (K562 [8]): 120 nM
Activity (Bos taurus): 73%
IC50 (FM3A): 280 nM
IC50 (L1210): 430 nM
Activity (K562 [12]): 15%
Activity (K562 [13]): 45%
Activity (K562 [14]): 11%
Activity (K562 [15]): 44%
IC50 [6]: 1100 nM

COc1cc(C(=O)c2oc3cccc(OC)c3c2N)cc(OC)c1OC
IC50 (FM3A): 7900 nM
IC50 (L1210): 7500 nM

COc1ccc2c(NC(=O)CBr)c(C(=O)c3cc(OC)c(OC)c(OC)c3)oc2c1
IC50 (FM3A): 560 nM
IC50 (L1210): 480 nM
Activity (K562 [16]): 67%
Activity (K562 [17]): 15%
Activity (K562 [18]): 27%
Activity (K562 [19]): 6%
IC50 [6]: 2300 nM

COc1ccc2oc(C(=O)c3cc(OC)c(OC)c(OC)c3)c(N)c2c1
IC50 (FM3A): > 10000 nM
IC50 (L1210): > 10000 nM

COc1ccc2c(N)c(C(=O)c3cc(OC)c(OC)c(OC)c3)sc2c1
Activity (Bos taurus): 60%
IC50 (FM3A): 46 nM
IC50 (L1210): 39 nM
IC50 [6]: 1300 nM

COc1ccc2c(N)c(C(=O)c3cc(OC)c(OC)c(OC)c3)[nH]c2c1
IC50 [6]: > 40000 nM

COc1ccc2oc(C(=O)c3cc(OC)c(OC)c(OC)c3)c(N(C)C)c2c1
IC50 (FM3A): 1200 nM
IC50 (L1210): 1400 nM

COc1cc(C(=O)c2oc3ccccc3c2N)cc(OC)c1OC
IC50 (FM3A): > 10000 nM
IC50 (L1210): > 10000 nM

COc1ccc2c(N(C)C)c(C(=O)c3cc(OC)c(OC)c(OC)c3)oc2c1
Activity (K562 [20]): 13%
Activity (Bos taurus): 76%
IC50 (FM3A): 59 nM
IC50 (L1210): 65 nM
Activity (K562 [21]): 32%
Activity (K562 [22]): 38%
Activity (K562 [23]): 30%
IC50 [6]: 900 nM

COc1ccc2c(N)c(C(=O)c3cc(OC)c(OC)c(OC)c3)n(C)c2c1
IC50 [6]: 4600 nM

COc1ccc2c(NC(=O)CCl)c(C(=O)c3cc(OC)c(OC)c(OC)c3)oc2c1
IC50 (K562 [8]): 400 nM
Activity (Bos taurus): 47%
IC50 (FM3A): 1100 nM
Activity (K562 [24]): 33%
IC50 (L1210): 1100 nM
Activity (K562 [25]): 23%
IC50 [6]: 2000 nM
Activity (K562 [26]): 13%
Activity (K562 [27]): 44%
